From ChEMBL document CHEMBL1157367, “Systematic comparison of the population pharmacokinetics and pharmacodynamics of piperacillin in cystic fibrosis patients and healthy volunteers” (Antimicrob Agents Chemother, 2007)

Experiments:
Format in all cases: ADME, organism-based
[1] = Peak drug level in healthy human at 4 g, iv; details: in vivo, read-out: Drug uptake
In short: (§1)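 Single 5-min IV infusion of 4 g piperacillin. Forearm-vein blood drawn from the arm opposite the infusion line pre-dose, at end of infusion, and 5 min to 24 h afterwards. Plasma iced, frozen at –70°C, acetonitrile-deproteinized with mezlocillin internal standard. Reversed-phase HPLC, UV 220 nm, linear 0.200–150 mg/liter. Unscaled parameters by noncompartmental analysis.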

[2] = Peak drug level in cystic fibrosis patient at 4 g, iv; details: human, in vivo, read-out: Drug uptake; in short: as §1
[3] = Terminal half life in healthy human at 4 g, iv; details: in vivo; in short: as §1
[4] = Mean residence time in cystic fibrosis patient at 4 g, iv; details: human, in vivo; in short: as §1
[5] = Volume of distribution at steady state in healthy human with lean body mass of 53 kg at 4 g, iv; details: in vivo, read-out: Vdss
In short: (§2)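 4 g piperacillin as a single 5-min IV infusion. Serial plasma sampled to 24 h and assayed by reversed-phase HPLC-UV (220 nm, mezlocillin internal standard, LOQ 0.200 mg/liter). Population PK model fitted in NONMEM with body size described by lean body mass and a CF-specific scale factor. Combined additive plus proportional residual error.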

[6] = Clearance in healthy human with lean body mass of 53 kg at 4 g, iv; details: in vivo; in short: as §2
[7] = Total clearance in healthy human at 4 g, iv; details: in vivo; in short: as §1
[8] = Volume of distribution at steady state in healthy human at 4 g, iv; details: in vivo, read-out: Vdss; in short: as §1
[9] = Total clearance in cystic fibrosis patient at 4 g, iv; details: human, in vivo; in short: as §1
[10] = Terminal half life in cystic fibrosis patient at 4 g, iv; details: human, in vivo; in short: as §1
[11] = Mean residence time in healthy human at 4 g, iv; details: in vivo; in short: as §1
Homo sapiens = experiment: Peripheral volume of distribution in cystic fibrosis patient with lean body mass of 53 kg at 4 g, iv; details: in vivo; in short: as §2
[12] = Volume of distribution at steady state in cystic fibrosis patient with lean body mass of 53 kg at 4 g, iv; details: human, in vivo, read-out: Vdss; in short: as §2
[13] = Clearance in cystic fibrosis patient with lean body mass of 53 kg at 4 g, iv; details: human, in vivo; in short: as §2
[14] = Volume of distribution at steady state in cystic fibrosis patient at 4 g, iv; details: human, in vivo, read-out: Vdss; in short: as §1

Cmax [1]: 446 µg/mL
Cmax [2]: 767 µg/mL
half-life [3]: 63 min
MRT [4]: 51 min
Vd [5]: 10.4 L
clearance [6]: 188 mL/min
clearance [7]: 195 mL/min
Vd [8]: 11.8 L
clearance [9]: 146 mL/min
half-life [10]: 41.4 min
MRT [11]: 61.2 min
Vp/F (Homo sapiens): 3.12 L
Vd [12]: 9.61 L
clearance [13]: 188 mL/min
Vd [14]: 8.13 L
SMILES: CCN1CCN(C(=O)N[C@@H](C(=O)N[C@@H]2C(=O)N3[C@@H]2SC(C)(C)[C@@H]3C(=O)O)c2ccccc2)C(=O)C1=O [PIPERACILLIN]
